Laboratory results from ChEMBL document CHEMBL3392971, “Design and synthesis of protein kinase C epsilon selective diacylglycerol lactones (DAG-lactones)” (Eur J Med Chem, 2015).

Experiments:
[1] = molecular target: T1, Protein kinase C epsilon type (Homo sapiens, UniProt Q02156); assay: Displacement of [20-3H] phorbol 12, 13-dibutylate from recombinant PKCepsilon (unknown origin) in presence of 100 ug/ml 100% phosphatidylserine
T1 sequence (Q02156 whole entry): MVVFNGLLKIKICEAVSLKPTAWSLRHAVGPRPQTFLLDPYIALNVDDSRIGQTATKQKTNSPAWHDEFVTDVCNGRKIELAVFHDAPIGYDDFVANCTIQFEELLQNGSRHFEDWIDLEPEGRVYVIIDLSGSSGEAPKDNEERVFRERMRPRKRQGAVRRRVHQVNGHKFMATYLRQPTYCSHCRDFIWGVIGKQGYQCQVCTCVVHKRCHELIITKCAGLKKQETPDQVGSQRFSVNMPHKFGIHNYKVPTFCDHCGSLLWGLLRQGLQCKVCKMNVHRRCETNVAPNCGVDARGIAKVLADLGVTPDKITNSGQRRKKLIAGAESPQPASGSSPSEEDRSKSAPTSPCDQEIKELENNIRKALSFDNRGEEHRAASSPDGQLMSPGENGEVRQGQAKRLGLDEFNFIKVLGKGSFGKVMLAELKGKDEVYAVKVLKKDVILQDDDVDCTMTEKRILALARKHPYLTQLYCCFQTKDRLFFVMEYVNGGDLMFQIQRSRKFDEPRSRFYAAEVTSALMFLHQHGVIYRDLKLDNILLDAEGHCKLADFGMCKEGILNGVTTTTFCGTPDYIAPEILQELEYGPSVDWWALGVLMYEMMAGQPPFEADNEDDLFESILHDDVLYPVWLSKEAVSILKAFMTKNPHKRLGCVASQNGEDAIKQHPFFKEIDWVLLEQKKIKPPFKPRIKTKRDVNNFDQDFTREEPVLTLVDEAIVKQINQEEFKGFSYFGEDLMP

Homo sapiens [2] = species on record: Homo sapiens; assay: Selectivity index, ratio of Ki for recombinant PKCalpha (unknown origin) in presence of nuclear membrane mimetic lipid mixture to Ki for recombinant PKCepsilon (unknown origin) in presence of nuclear membrane mimetic lipid mixture; assay type: cell membranes
Summary of the method: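 Ki values for recombinant PKC-alpha and PKC-epsilon were each measured by competition with [20-3H]PDBu in the nuclear-membrane-mimetic lipid mix (POPC/POPE/POPS/POPI/cholesterol 61:21:4:7:6). The ratio is PKC-alpha Ki divided by PKC-epsilon Ki.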

[3] = molecular target: T2, Protein kinase C alpha type (Homo sapiens, UniProt P17252); assay: Displacement of [20-3H] phorbol 12, 13-dibutylate from recombinant PKCalpha (unknown origin) in presence of nuclear membrane mimetic lipid mixture; assay type: cell membranes
[4] = molecular target: T2, Protein kinase C alpha type; assay: Displacement of [20-3H] phorbol 12, 13-dibutylate from recombinant PKCalpha (unknown origin) in presence of 100 ug/ml 100% phosphatidylserine
[5] = Lipophilicity, log P of the compound; assay type: physicochemical; conditions: octanol/water
Homo sapiens [6] = species on record: Homo sapiens; assay: Selectivity index, ratio of Ki for recombinant PKCalpha (unknown origin) in presence of 100 ug/ml 100% phosphatidylserine to Ki for recombinant PKCepsilon (unknown origin) in presence of 100 ug/ml 100% phosphatidylserine
[7] = molecular target: T1, Protein kinase C epsilon type; assay: Displacement of [20-3H] phorbol 12, 13-dibutylate from recombinant PKCepsilon (unknown origin) in presence of nuclear membrane mimetic lipid mixture; assay type: cell membranes

Row | Ki [1] [nM] | Ratio Ki (Homo sapiens [2]) | Ki [3] [nM] | Ki [4] [nM] | logP [5] | Ratio Ki (Homo sapiens [6]) | Ki [7] [nM] | logP ([5]; read-out: logP) | SMILES
1 | 8.3 | 2.7 | 110 | 26.7 | 9.15 | 3.2 | 41 |  | CCCCCC1CC1CC1CC1CCCCCCC/C=C1\CC(CO)(COC(=O)C(C)(C)C)OC1=O (configuration not stated)
2 | 5.24 | 4.8 | 60.8 | 8.31 |  | 1.6 | 12.8 | 7.82 | CCCCCCC#CC#CCCCCCCCC(=O)OCC1(CO)C/C(=C\CC(C)C)C(=O)O1 (configuration not stated)
3 | 15.2 | 1.2 | 73 | 33.1 | 9.15 | 2.2 | 58.8 |  | CCCCCC1CC1CC1CC1CCCCCCC/C=C1/CC(CO)(COC(=O)C(C)(C)C)OC1=O (configuration not stated)
4 | 16.3 | 1.6 | 103 | 16.5 |  | 1 | 63 | 5.69 | CCCCCC1OC1CC1OC1CCCCCCCC(=O)OCC1(CO)C/C(=C/CC(C)C)C(=O)O1 (configuration not stated)
5 | 9.8 | 1.4 | 44 | 15.4 | 9.19 | 1.6 | 30.7 |  | CCCCCC1CC1CC1CC1CCCCCCCC(=O)OCC1(CO)C/C(=C/CC(C)C)C(=O)O1 (configuration not stated)
6 | 5.5 | 3 | 60 | 10.2 | 9.19 | 1.9 | 19.8 |  | CCCCCC1CC1CC1CC1CCCCCCCC(=O)OCC1(CO)C/C(=C\CC(C)C)C(=O)O1 (configuration not stated)
7 | 1.21 | 5.1 | 15.4 | 2.78 |  | 2.3 | 3 | 5.06 | CC(C)C/C=C1\CC(CO)(COC(=O)CC(CC(C)C)CC(C)C)OC1=O (configuration not stated)
8 | 4.79 | 4.8 | 43.8 | 8.7 |  | 1.8 | 9.1 | 8.01 | CCCCCCCCC#CCCCCCCCC(=O)OCC1(CO)C/C(=C\CC(C)C)C(=O)O1 (configuration not stated)
9 | 7.46 | 6.9 | 116 | 13.2 |  | 1.8 | 16.9 | 5.69 | CCCCCC1OC1CC1OC1CCCCCCCC(=O)OCC1(CO)C/C(=C\CC(C)C)C(=O)O1 (configuration not stated)
10 | 13.4 | 1.1 | 44.8 | 9.8 |  | 0.7 | 40.3 | 7.82 | CCCCCCC#CC#CCCCCCCCC(=O)OCC1(CO)C/C(=C/CC(C)C)C(=O)O1 (configuration not stated)
11 | 12.2 | 1.3 | 26.2 | 7.05 |  | 0.6 | 19.5 | 8.29 | CCCCCC=CCC=CCCCCCCCC(=O)OCC1(CO)C/C(=C/CC(C)C)C(=O)O1 (configuration not stated)
12 | 2.14 | 1.9 | 24.7 | 4.33 |  | 2 | 13.1 | 8.29 | CCCCCC=CCC=CCCCCCCCC(=O)OCC1(CO)C/C(=C\CC(C)C)C(=O)O1 (configuration not stated)
13 | 5.06 | 3.2 | 31.1 | 7.2 |  | 1.4 | 9.6 | 8.25 | CCCCC/C=C\C/C=C\CCCCCCC/C=C1/CC(CO)(COC(=O)C(C)(C)C)OC1=O (configuration not stated)
14 | 7.12 | 1.1 | 38.7 | 12.6 |  | 1.8 | 34.6 | 8.01 | CCCCCCCCC#CCCCCCCCC(=O)OCC1(CO)C/C(=C/CC(C)C)C(=O)O1 (configuration not stated)
15 | 4.1 | 4.9 | 25.7 | 8.26 |  | 2 | 5.2 | 8.25 | CCCCC/C=C\C/C=C\CCCCCCC/C=C1\CC(CO)(COC(=O)C(C)(C)C)OC1=O (configuration not stated)
16 | 19.3 | 3.1 | 106 | 43.9 |  | 2.3 | 34 | 8.72 | CCCCCCCCCCCCCCCCCC(=O)OCC1(CO)C/C(=C/CC(C)C)C(=O)O1 (configuration not stated)
17 | 11.4 | 2.1 | 99 | 30.8 |  | 2.7 | 47 | 8.72 | CCCCCCCCCCCCCCCCCC(=O)OCC1(CO)C/C(=C\CC(C)C)C(=O)O1 (configuration not stated)
18 | 2.37 | 3.6 | 57 | 4.74 |  | 2 | 15.6 | 5.06 | CC(C)C/C=C1/CC(CO)(COC(=O)CC(CC(C)C)CC(C)C)OC1=O (configuration not stated)

Row | SMILES | Ki [1] [nM] | Ratio Ki (Homo sapiens [2]) | Ki [3] [nM] | Ki [4] [nM] | logP [5] | Ratio Ki (Homo sapiens [6]) | Ki [7] [nM] | logP ([5]; read-out: logP)
19 | CC(C)CC(C/C=C1\CC(CO)(COC(=O)C(C)(C)C)OC1=O)CC(C)C (configuration not stated) | 1.03 | 32.2 | 46 | 8.3 |  | 8.1 | 1.43 | 
